Screens as filed in PubChem.
GPR7 antag = GPR7 receptor antagonists, primary screen, cell-based, fluorescence, single concentration | inhibition, % at 4.4 µM | GPR7-expressing cells, fluorescence antagonist assay | actives 1.1% (n = 290,000) | AID 1861, 2009; in the data active = inhibition above about 16%, passing the limit was not always enough;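 also: cells stimulated with the agonist NPW; 0% = agonist with vehicle and 100% = vehicle without agonist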
Target sequence (P48145 whole entry, looked up): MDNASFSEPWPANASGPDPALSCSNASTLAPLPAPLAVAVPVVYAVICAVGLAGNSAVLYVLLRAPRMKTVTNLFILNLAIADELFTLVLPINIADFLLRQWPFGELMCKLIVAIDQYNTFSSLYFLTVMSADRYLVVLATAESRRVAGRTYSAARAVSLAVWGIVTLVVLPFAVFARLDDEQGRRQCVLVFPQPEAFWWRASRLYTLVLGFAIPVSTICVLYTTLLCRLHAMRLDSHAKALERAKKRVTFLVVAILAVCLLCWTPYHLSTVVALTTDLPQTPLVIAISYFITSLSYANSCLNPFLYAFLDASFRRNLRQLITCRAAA
GalR3 antagonist = GalR3 antagonists in HEK293 cells, primary screen, cell-based, fluorescence readout. Galanin receptor type 3 (Homo sapiens), O60755. HEK293 GalR3-CNG cAMP membrane potential fluorescence; galR3 body fused to GalR1 C-terminus. inhibition, % at 3 µM. actives 0.44% (n = 360,000). AID 651719, 2012;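 active = inhibition above the screen-wide average plus 3 SD, cut at about 13% in these data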;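 also: forskolin and galanin both at EC90 stimulate the cells; cAMP rise reported by CNG channel membrane potential dye signal; 0% = forskolin plus galanin with DMSO and 100% = forskolin alone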
Target sequence (O60755 1-299 limits assumed): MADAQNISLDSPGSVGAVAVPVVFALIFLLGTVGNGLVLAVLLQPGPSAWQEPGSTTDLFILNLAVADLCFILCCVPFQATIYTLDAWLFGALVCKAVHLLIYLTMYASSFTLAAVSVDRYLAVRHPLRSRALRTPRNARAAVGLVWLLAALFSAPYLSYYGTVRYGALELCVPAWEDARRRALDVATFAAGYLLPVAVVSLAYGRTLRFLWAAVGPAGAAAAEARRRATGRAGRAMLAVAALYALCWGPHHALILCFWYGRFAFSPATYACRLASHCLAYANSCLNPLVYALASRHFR
CHO parental Ca = ATP-evoked calcium signal inhibitors, parental CHO, primary screen, counter-screen for OX1R antagonist project, cell-based, fluorescence, Fluo-8 calcium dye; inhibition, % at 5.6 µM; parental CHO-K1, ATP-induced calcium, Fluo-8 fluorescence; actives 0.63% (n = 330,000);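 active = inhibition above that plate's mean sample inhibition plus 3 SD, cut at about 26% in these data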;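 also: 0% = ATP-challenged DMSO wells and 100% = DMSO wells without ATP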
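Assay system – parental CHO cells · Reagent – ATP stimulus · Detection – intracellular calcium via Fluo-8 no-wash fluorescent dye · Evaluation – percent inhibition of ATP-evoked calcium rise, normalized to controls · Controls – ATP wells versus no-ATP DMSO wells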
OX1R antag-1 = antagonists of human orexin 1 receptor (OX1R); inhibition, % at 6.6 µM; AID 485270, 2010; actives 1.8% (n = 330,000); Orexin/Hypocretin receptor type 1 (Homo sapiens), O43613; OX1R-expressing cells, FRET antagonist read-out; in the data active = inhibition mostly above about 38%, no sharp cut-off; inactive = mostly below about 40%;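 also: 0% = agonist challenge alone and 100% = reference antagonist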
OX1R antag-2 = OX1R (HCRTR1) antagonists, primary screen, fluorescence, CHO/OX1R cells, Fluo-8 calcium, orexin A | Orexin/Hypocretin receptor type 1 (Homo sapiens), O43613 | Fluo-8 calcium fluorescence | inhibition, % at 5 µM | actives 0.43% (n = 330,000);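 active = inhibition above its plate's threshold, mean inhibition of all tested compounds on the plate plus 3 SD, cut at about 37% in these data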;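 also: 0% = orexin A challenge wells and 100% = SB-334867-A antagonist wells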
Starred values were filed as active, the others as inactive; . = not tested or not shown. This is a sample that favours compounds with a hit; in the whole collection about 3.1% have one here.

SMILES | GPR7 antag | GalR3 antagonist | CHO parental Ca | OX1R antag-1 | OX1R antag-2
COc1ccc(-c2cnc3c(NC=O)cc(-c4ccccc4OC)cn23)cc1OC | . | 34* | . | . | .
Cc1ccc(C(=O)CSc2cnc3ccccc3n2)cc1C | -7 | -5 | -10 | 66* | -8
[O-][N+]1=c2ccc(Nc3ccccc3)cc2=NC12CCCCC2 | -10 | -6 | -19 | 47* | -10
C[C@@H](c1ccccc1)N1C[C@H](COCc2ccccc2)Oc2cc(N3CC[C@H](O)C3)ccc2S1(=O)=O | . | -6 | . | . | .
Cc1ccc(C(=O)OCC(=O)c2c(N)n(C)c(=O)n(C)c2=O)cc1S(=O)(=O)N1CCOCC1 | . | -5 | -21 | 4 | -19
Cn1c(SCC2CCCO2)nnc1-c1ccc([N+](=O)[O-])cc1 (stereo not drawn) | 3 | 4 | -22 | 41* | -8
Cc1[nH]c(=O)[nH]c(=O)c1/C=N/NC(=O)[C@H](CC(C)C)NC(=O)OC(C)(C)C | 13 | 0 | -13 | 44 | -15
O=C1/C(=C\c2ccc(O)cc2)SC(=S)N1c1cccnc1 | 0 | -4 | 58* | 12 | 23
C=C1C(=O)C=C2CN(C(=O)c3ccccc3)[C@@](Cc3ccc(F)cc3)(C(=O)OC)[C@@H]12 | 85* | . | 32 | 14 | 75*
CCOC(=O)N(C)C[C@H]1OCc2cn(nn2)CCCC(=O)N([C@@H](C)CO)C[C@@H]1C | . | -3 | . | . | .
CCCNC1=C(N(C(C)=O)c2cccc(F)c2)C(=O)c2ccccc2C1=O | 3 | -4 | -5 | 68* | -17
COc1cc2sc3cc(NCCCN4CCOCC4)ccc3c(=O)c2cc1OC | . | -4 | -15 | 63* | -2
CCOC(=O)C1CCCN(C(=O)c2ccc3c(c2)OCO3)C1 (stereo not drawn) | -8 | -4 | -12 | 7 | -15
O=C(Nc1nnc(-c2ccc3c(c2)CCCC3)o1)c1ccc(Cl)cc1Cl | -12 | 2 | -5 | 55* | 5
Cc1c(C2(c3c(C)n(C)n(-c4ccccc4)c3=O)C(=O)Nc3ccc(F)cc32)c(=O)n(-c2ccccc2)n1C | -7 | 0 | 7 | 24 | 17
Cc1cc(F)ccc1NC(=O)c1cc(S(=O)(=O)N2CCc3ccccc32)cn1C | 7 | . | -10 | 15 | 3
CSc1nnc2c(n1)OC(c1ccc(C(=O)O)cc1)N(C(C)=O)c1ccccc1-2 (stereo not drawn) | 0 | 0 | -5 | 50* | -3
CCn1cc(Cl)c(C(=O)N2N=C(c3ccc4ccccc4c3)CC2c2ccccc2O)n1 (stereo not drawn) | -10 | -6 | 60* | 4 | 12
COc1cccc(NC(=O)CS(=O)(=O)c2cccc3nsnc23)c1 | 13 | -7 | -6 | 53 | -21
Cc1c(C(=O)NCc2ccc3c(c2)OCO3)oc2ccccc12 | -9 | 0 | -9 | 45* | -3
CC12CCC(c3c(C(=O)Nc4nccs4)nn(-c4ccccc4)c31)C2(C)C (stereo not drawn) | -10 | -7 | -26 | 20 | 0
COc1cccc(Nc2nn3c(=O)c4ccccc4nc3s2)c1 | . | . | -14 | 39* | 14
CC(C)C[C@@H]1COc2cccc(N3CCCCC3)c2S(=O)(=O)N1 | . | -2 | . | . | .
CCCC(=O)OC[C@H]1CN(C2CCCC2)S(=O)(=O)c2c(F)cccc2O1 | . | -7 | . | . | .
COc1cc(OC)c2cc(C(=O)N/N=C/c3ccccc3O)[nH]c2c1 | -7 | -9 | -9 | 62* | 11
SMILES | GPR7 antag | GalR3 antagonist | CHO parental Ca | OX1R antag-1 | OX1R antag-2
O=C(CSc1ncnc2sc3c(c12)CCCC3)N1CCC(c2noc3ccc(F)cc23)CC1 | -9 | -8 | -8 | 6 | -15
CC(C)(C)c1nc(Sc2ncccc2[N+](=O)[O-])n[nH]1 | -11 | -5 | -2 | 30 | -6
COc1ccc(CCNC(=O)CCNS(=O)(=O)c2cccc3nsnc23)cc1OC | -6 | 2 | -18 | 61* | -16
Cc1cccc(NC(=O)c2cc([N+](=O)[O-])ccc2N2CCOCC2)c1C | . | -5 | . | . | .
O=C(CC[C@H]1O[C@@H](n2cnc3c(NC(=O)c4ccccc4)ncnc32)[C@H](O)[C@@H]1O)NCc1cccc2ccccc12 | . | -2 | . | . | .
Cc1ccc(SCc2c(C(=O)N/N=C/c3ccoc3)nnn2-c2nonc2N)cc1 | -19 | 5 | -19 | 45* | 20
Clc1ccc2c(N/N=C/c3ccc(Br)cc3)ccnc2c1 | -4 | -5 | 49* | 15 | 8
COc1ccc(-n2nc3c(N)n[nH]c3cc2=O)cc1 | -6 | 1 | -9 | 54* | -7
CC(C)CNc1cccc2c1S(=O)(=O)N[C@@H](Cc1ccccc1)CO2 | . | -2 | . | . | .
Cc1ccc(CNC(=O)c2ccc(NC(=O)CCS(=O)(=O)c3cccs3)cc2)cc1 | 3 | -1 | 98* | 18 | -22
Nc1cc([N+](=O)[O-])ccc1O | 10 | -3 | -7 | 41 | -3
COCCCn1c(=N)c(C(=O)NC2CCCCC2)cc2c(=O)n3ccccc3nc21 | 17 | -3 | -9 | 76* | -29
CC(=O)N(CCC(c1ccccc1)c1ccco1)Cc1cccs1 (stereo not drawn) | -7 | -6 | -18 | 15 | -31
CC(=O)OC[C@]12CC[C@H]3[C@@](C)(CC[C@H]4C(C)(C)CCC[C@]34C)[C@@H]1C[C@H](C1=CC(=O)O[C@H]1OC(C)=O)O2 | . | . | 46* | -2 | 51*
COc1ccc2c(c1)[C@H]1[C@H](CO2)[C@H](c2ccccc2)[C@]2(C)C(=O)N(CC3CCCO3)CC(=O)N12 (stereo partly drawn) | . | -7 | -28 | 2 | -23
C=CCc1ccc(O)c(-c2cc(CC=C)ccc2O)c1 | -14 | -8 | 40* | 3 | 47*
CN1/C(=C/c2cc[n+](C)c3ccccc23)C=Cc2ccccc21 | -24 | . | . | . | .
O=C1c2ccccc2[C@@H]2C[C@H](NC34CC5CC(CC(C5)C3)C4)[C@@H](O)CCN12 | . | -4 | -20 | 14 | -13
O=C(Nc1cccnc1)c1ccc(CSc2ccc(Cl)cc2)o1 | . | -8 | . | . | .
Cc1nn(-c2ccccc2)c(Cl)c1/C=N/NC(=O)c1ccco1 | -1 | -2 | -4 | 45* | -10
CN(C)CCN(C(=O)c1ccc2ccccc2c1)c1nc2ccc(Br)cc2s1 | 7 | -11 | -12 | 1 | -12
CCOC(=O)CSc1nnc2c3ccccc3n(C)c2n1 | -3 | 1 | -13 | 16 | -14
CCOc1ccc(N=Nc2c(=O)[nH]n3c(=O)cc(C)[nH]c23)cc1 | -4 | -1 | -13 | 59* | -2
